In paper PMC4831585 (Journal of the American Chemical Society, 2015):
Residue numbers refer to the chain shown, from its start. Numbers in names are those of the source. Ends that are not written are not given here.

Experiments:
G340A-MoaA [1] = target: T1, G340A-MoaA (Staphylococcus aureus, UniProt P69848, G340A); experiment: MoaA/MoaC coupled assay; type: biochemical; details: for activity restoration lower than the 11-mer peptide: G340A-MoaA, peptide 200 μM (Figure 4A)
wt-MoaA [2] = target: T2, wt-MoaA (Staphylococcus aureus, UniProt P69848); experiment: Anaerobic ITC, wt-MoaA; type: binding
Summary of the method: (§1)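 His6-tagged S. aureus MoaA (wild type or GG-motif point mutants) was expressed in E. coli, purified and reconstituted anaerobically. […] Run as 29 injections at 24 °C, 307 rpm, with degassed buffer-only control titration.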

MoaA G339A = MoaA G339A (Staphylococcus aureus, UniProt P69848, G339A); experiment: Anaerobic ITC, G339A-MoaA; type: binding
Summary of the method: as §1

MoaA G340A = target: T3, MoaA G340A (Staphylococcus aureus, UniProt P69848, G340A); experiment: Anaerobic ITC, G340A-MoaA; type: binding
T3 sequence (P69848 1-340 G340A): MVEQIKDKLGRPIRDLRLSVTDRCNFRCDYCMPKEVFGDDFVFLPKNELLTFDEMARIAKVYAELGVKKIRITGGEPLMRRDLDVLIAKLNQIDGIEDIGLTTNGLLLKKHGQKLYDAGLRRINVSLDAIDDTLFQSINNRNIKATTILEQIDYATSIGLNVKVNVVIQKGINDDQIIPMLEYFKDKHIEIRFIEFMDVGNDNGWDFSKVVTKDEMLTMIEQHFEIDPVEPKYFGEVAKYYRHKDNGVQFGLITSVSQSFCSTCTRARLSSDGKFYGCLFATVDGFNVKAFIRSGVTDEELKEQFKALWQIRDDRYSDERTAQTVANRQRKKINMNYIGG
Summary of the method: as §1

MoaA GG-motif mutants = experiment: MoaA/MoaC coupled assay / peptide rescue, MoaA GG-motif mutants; type: biochemical, Staphylococcus aureus; details: for increase of Km over wt-MoaA: GG-motif mutants with 500 μM 11-mer peptide vs wt-MoaA
wt-MoaA [3] = target: T2, wt-MoaA; experiment: Abortive SAM cleavage; type: biochemical; details: 5′-dA vs cPMP amounts, triplicate, SD
G340A-MoaA [4] = target: T1, G340A-MoaA; experiment: Abortive SAM cleavage; type: biochemical; details: G340A-MoaA with 11-mer wt peptide, 5′-dA vs cPMP amounts; triplicate, SD
wt-MoaA [5] = target: T2, wt-MoaA; details: [3′-D]GTP vs GTP as substrate; wt-MoaA reaction; cited from earlier work
R330A/K331A/K332A-MoaA = R330A/K331A/K332A-MoaA (Staphylococcus aureus, UniProt P69848, K331A/K332A/R330A); experiment: MoaA/MoaC coupled assay / peptide rescue, R330A/K331A/K332A-MoaA; type: biochemical; details: for activity restoration by peptide: peptide 200 μM (Figure 4A)
D198A-MoaA = D198A-MoaA (Staphylococcus aureus, UniProt P69848, D198A); type: biochemical; details: without peptide; coupled assay
[6] = with 500 μM 11-mer wt peptide, coupled assay with MoaC, pH 7.6, 25 °C

Question: Which results are given for `Nc1nc2c(ncn2[C@@H]2O[C@H](COP(=O)(O)OP(=O)(O)OP(=O)(O)O)[C@@H](O)[C@H]2O)c(=O)[nH]1` [GTP, Guanosine 5′-triphosphate]?
Answer: Km (G340A-MoaA [1]; [6]): 7.7 ± 3.8 µM; kcat (G340A-MoaA [1]; [6]): 0.000783 ± 5e-05 s⁻¹; Kd (wt-MoaA [2]): 5 ± 3 µM; Kd (MoaA G339A): 0.46 ± 0.01 µM; Kd (MoaA G340A): 5.2 ± 2.3 µM; increase of Km over wt-MoaA (MoaA GG-motif mutants): 2–17 fold; uncoupling (abortive SAM cleavage relative to cPMP formation) (wt-MoaA [3]): 4.1 ± 2.7%; uncoupling (abortive SAM cleavage relative to cPMP formation) (G340A-MoaA [4]): 8.2 ± 4.8%

Question: Which Km (G340A-MoaA [1]; [6]) does the source give for `C[S+](CC[C@H](N)C(=O)[O-])C[C@H]1O[C@@H](n2cnc3c(N)ncnc32)[C@H](O)[C@@H]1O` (stereo partly drawn) [SAM, S-adenosyl-L-methionine] here?
Answer: Its Km is 37 ± 14 µM.

Question: And the Kd (wt-MoaA [2])?
Answer: Its Kd is 1.7 ± 0.6 µM.

Question: What about the Kd (MoaA G339A) of the same molecule?
Answer: Its Kd is > 90 µM.

Question: What about the Kd (MoaA G340A) of the same molecule?
Answer: Its Kd is > 90 µM.

Question: What about the “increase of Km over wt-MoaA” value (MoaA GG-motif mutants) of the same molecule?
Answer: Its value is 7–18 fold.

Question: With `[2H][C@@]1(O)[C@@H](COP(=O)(O)OP(=O)(O)OP(=O)(O)O)O[C@@H](n2cnc3c(=O)[nH]c(N)nc32)[C@@H]1O` [[3′-D]GTP] as the molecule, how does the “uncoupling (abortive SAM cleavage relative to cPMP formation)” value (wt-MoaA [3]) read?
Answer: Its value is 5.5 ± 3.0%.

Question: What about the “uncoupling (abortive SAM cleavage relative to cPMP formation)” value (G340A-MoaA [4]) of the same molecule?
Answer: The value was 25 ± 6.7%.

Question: What about the KIE (wt-MoaA [5]) of the same molecule?
Answer: The KIE was 1.28 ± 0.05.

Question: Which “activity restoration lower than the 11-mer peptide” value (G340A-MoaA [1]; coupled assay) does the source give for INMNYIGG [8-mer] here?
Answer: The value was 10 fold.

Question: And the “activity restoration by peptide” value (R330A/K331A/K332A-MoaA)?
Answer: Its value is “No significant activity restoration”.

Question: Which “activity restoration lower than the 11-mer peptide” value (G340A-MoaA [1]; coupled assay) does the source give for NYIGG [5-mer] here?
Answer: The value was 100 fold.

Question: And the “activity restoration by peptide” value (R330A/K331A/K332A-MoaA)?
Answer: Its value is “No significant activity restoration”.

Question: Which “restoration of MoaA activity by GG-motif mutated peptide” value (MoaA GG-motif mutants; even at 1.0 mM peptide concentration, coupled assay (Figure 3A)) does the source give for RKKINMNYIGA here?
Answer: The value was “did not restore the MoaA activity”.

Question: Which Kd (G340A-MoaA [1]; KD (peptide titration, figure legend), Figure 3C, nonlinear fit to the Hill equation, coupled assay) does the source give for RKKINMNYIGG [11-mer wt peptide] here?
Answer: The Kd was 151 µM.

Question: What about the Kd (R330A/K331A/K332A-MoaA; Kd (peptide titration, figure legend), Figure 4B, nonlinear fit to Hill equation) of the same molecule?
Answer: Its Kd is 172 µM.

B1: D198A-MoaA: S. aureus MoaA variant with D198A mutation in Loop 14 (protein)
chain: T3 sequence (P69848 1-340 G340A) with D198A
Question: For B1, which “activity of mutant relative to wt-MoaA” value (D198A-MoaA) is on record?
Answer: The value was 8 % the activity of wt-MoaA.

B2: R330A/K331A/K332A-MoaA (protein)
chain: T3 sequence (P69848 1-340 G340A) with R330A, K331A, K332A
Question: With B2 as the molecule, how does the “activity of mutant relative to wt-MoaA” value (R330A/K331A/K332A-MoaA; without peptide) read?
Answer: Its value is 8 % the activity of wt-MoaA.
